# Compound activity from PubChem.
# An excerpt weighted towards active compounds, which were near 1.9% of everything screened.
# FGF22 binding = FGF22 (human) thermal shift binding; Q9HCT0; recombinant FGF22 thermal shift, SYPRO orange fluorescence; percent of sucrose octasulfate shift, DMSO zero; activity (Tm shift, normalised), % at 9.99 µM; 1.5% of 340,000 active; AID 651658;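 active = mean Tm shift, scaled 0 neutral to 100 positive control, at about 1.3% or above, every replicate too, limit read from the data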
# Target sequence (Q9HCT0 whole entry, looked up): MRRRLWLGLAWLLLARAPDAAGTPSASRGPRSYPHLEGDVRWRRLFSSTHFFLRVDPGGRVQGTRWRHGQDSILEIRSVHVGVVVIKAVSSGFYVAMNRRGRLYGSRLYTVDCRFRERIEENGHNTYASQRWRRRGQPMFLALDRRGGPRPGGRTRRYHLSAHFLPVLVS
# ASAP1 GAP inh = inhibitors of human ASAP1 ArfGAP activity; ASAP1-stimulated ARF1 GTP hydrolysis, GDP FP detection; inhibition, % at 16.5 µM; 0.19% of 360,000 active; AID 624377; in the data active = inhibition above about 25%
# Rtt109 HAT inh = blocks Candida albicans Rtt109/Vps75 acetyltransferase activity; purified Rtt109/Vps75, ThioGlo CoA-SH fluorescence, 4 h; inhibition, % at 34.9 µM; 0.16% of 330,000 active; AID 540336;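 active = inhibition of at least 50% in every replicate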
# Target sequence (Q5AAJ8 whole entry, looked up): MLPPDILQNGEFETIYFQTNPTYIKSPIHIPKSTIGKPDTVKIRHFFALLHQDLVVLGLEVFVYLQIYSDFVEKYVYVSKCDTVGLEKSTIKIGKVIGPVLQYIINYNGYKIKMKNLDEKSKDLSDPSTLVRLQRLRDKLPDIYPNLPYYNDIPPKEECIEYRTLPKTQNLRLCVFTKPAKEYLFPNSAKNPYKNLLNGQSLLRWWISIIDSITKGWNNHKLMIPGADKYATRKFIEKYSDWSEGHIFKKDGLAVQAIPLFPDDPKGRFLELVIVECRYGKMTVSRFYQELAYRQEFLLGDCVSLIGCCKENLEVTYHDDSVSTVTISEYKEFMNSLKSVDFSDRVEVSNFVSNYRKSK
# ARFGAP1 inhibitor = inhibitors of rat ARFGAP1. Arfgap1-stimulated ARF1 GTP hydrolysis, GDP FP detection. Q62848. inhibition, % at 16.5 µM. 0.26% of 360,000 active. AID 651572;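 active = inhibition above a per-plate limit, mean inhibition of low control wells plus 3 SD, cut at about 25% in these data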
# Target sequence (Q62848 1-136 limits assumed): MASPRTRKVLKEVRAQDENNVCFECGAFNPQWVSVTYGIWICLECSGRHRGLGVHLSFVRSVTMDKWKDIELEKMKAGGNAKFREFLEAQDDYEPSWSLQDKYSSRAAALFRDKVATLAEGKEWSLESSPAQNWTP
#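 Material: truncated rat Arfgap1 GAP domain; Incubation: compound-enzyme preincubation 20 min, reaction 120 min, detection 60 min, 25 °C; Read-out: percent inhibition of Arfgap1-stimulated GTP hydrolysis; Technique: FP, GDP Alexa 633 tracer displaced from anti-GDP antibody, 620/688 nm; Controls: No-Arfgap1 wells (100%) versus DMSO full-reaction wells (0%); Replication: single well per compound.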
# Efflux pump inh = antifungal efflux pump inhibition, Nile Red retention | S. cerevisiae Candida pump triplex | inhibition, % at 10 µM | 0.44% of 330,000 active | AID 485275;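 active = plate passing quality check with inhibition over a set limit, or well fluorescence over plate mean plus 4 SD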;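 also: Nile Red retained in pooled yeast measured as flow cytometry median fluorescence; higher means more Nile Red kept so more efflux inhibition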
# Yeast cmpd fluor = counter-screen for efflux pump inhibitors: compound fluorescence. shares compounds with Efflux pump inh. S. cerevisiae AD/pABC3, flow cytometry. fluorescence ratio to DMSO, % at 10 µM. 4% of 1,700 active;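 active = fluorescence ratio to DMSO above its plate's cutoff, the plate mean ratio plus 5 SD, cut at about 210% in these data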;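 also: unstained yeast with no Nile Red so the signal is compound autofluorescence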
# CaMdr1 efflux inh = inhibitors of Candida albicans Mdr1 efflux pump; shares compounds with Efflux pump inh; S. cerevisiae AD/CaMDR1, Nile Red efflux, flow cytometry; inhibition, % at 10 µM; 1% of 1,700 active; AID 588518; in the data active = inhibition above about 26%;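 also: higher means more Nile Red retained so more efflux inhibition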
# CaCdr2 efflux inh = inhibitors of Candida albicans Cdr2 efflux pump; shares compounds with Efflux pump inh; 4% of 1,700 active; S. cerevisiae AD/CaCDR2, Nile Red retention, flow cytometry; Nile Red retention ratio vs DMSO, % at 10 µM; in the data active = Nile Red retention ratio vs DMSO above about 190%;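 also: higher ratio means more blocking of Cdr2 efflux of the dye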
# CaCdr1 efflux inh = inhibitors of Candida albicans Cdr1 efflux pump; S. cerevisiae AD/CaCDR1, Nile Red efflux, flow cytometry; 1% of 1,700 active; shares compounds with Efflux pump inh; inhibition, % at 10 µM;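 active = inhibition above the screen-wide mean plus twice its standard deviation, cut at about 32% in these data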
# A number is an active result; n = inactive; x = no result shown; + = active, no number.
SMILES,FGF22 binding,ASAP1 GAP inh,Rtt109 HAT inh,ARFGAP1 inhibitor,Efflux pump inh,Yeast cmpd fluor,CaMdr1 efflux inh,CaCdr2 efflux inh,CaCdr1 efflux inh
COc1ccc(CNC(=O)c2cc3c(=O)n4ccccc4nc3n(Cc3cccnc3)c2=N)cc1,x,n,n,n,0.9,n,n,n,n
COc1cccc(C(C(=O)NC(C)(C)C)N(C(=O)CCC(=O)Nc2cc(C)on2)C(C)C)c1OC (stereo unspecified),x,n,n,n,n,n,n,n,n
Cc1ccc(CN2CC(N3CCN(c4ccccn4)CC3)CS2(=O)=O)cc1 (stereo unspecified),n,n,x,n,x,x,x,x,x
OC(c1ccccc1)c1ncc(-c2ccc(C(F)(F)F)cc2)[nH]1 (stereo unspecified),n,n,x,n,x,x,x,x,x
Cc1ccc(CNC(=O)C(=O)NCC2OCCN2S(=O)(=O)c2ccc(Br)cc2)cc1 (stereo unspecified),n,n,n,n,n,n,n,n,n
CSCCC(NC(=O)c1ccccc1Cl)C(=O)N1CCN(C(c2ccccc2)c2ccccc2)CC1 (stereo unspecified),n,n,n,n,0.5,n,n,n,n
COc1ccc(S(=O)(=O)Nc2ccccn2)cc1OC,x,n,n,n,n,x,x,x,x
O=C(CC1C[C@H](C(=O)N2CCOCC2)[C@@]2(CCC3CCCC3)c3[nH]c4ccccc4c3CCN2C1=O)NCC12CC3CC(CC(C3)C1)C2 (stereo partly specified),n,n,n,n,1.2,n,n,n,n
CN(C)C(=O)c1cc2c(c(-c3cccc(C4=CCCCC4)c3)n1)[C@@H](CCO)N(S(C)(=O)=O)C2,n,x,x,x,x,x,x,x,x
Cc1ccccc1OCc1nc2c3c(ncn2n1)-c1ccccc1CC31CCCC1,x,n,n,n,34,n,n,n,n
COC(=O)CSc1nc(NC#N)nc(NC(C)(C)C)n1,n,n,n,n,n,x,x,x,x
CCOc1ccc(-c2c(C(=O)N/N=C/c3ccccc3)nnn2-c2nonc2N)cc1,n,n,n,n,n,n,n,n,n
C/C=C/c1cnc2c(c1)C(=O)N([C@H](C)CO)C[C@H](C)[C@@H](CN(C)C(=O)c1ccc3c(c1)OCO3)O2,n,x,x,x,x,x,x,x,x
COc1ccc(C(=O)Nc2ccc(Cl)cc2C(=O)NCCN2CCOCC2)cc1,x,n,n,n,n,x,x,x,x
CC(=O)c1c(C)[nH]c(C(=O)Nc2ccc(Cl)cc2)c1C,n,n,n,n,n,x,x,x,x
CCCCCN(C(=O)CCC(=O)OCc1ccc(Cl)cc1Cl)c1c(N)n(CCCC)c(=O)[nH]c1=O,n,n,n,n,n,x,x,x,x
COc1ccc(CCNC(=O)C(=O)NCC2OCCN2S(=O)(=O)c2ccc(C)cc2)cc1 (stereo unspecified),n,n,n,n,n,x,x,x,x
CC(C)CCOc1ccc(C(=O)N2CCN(c3ncccn3)CC2)cc1,n,n,n,n,3.5,n,n,n,n
Cn1c(=O)c2cc(S(=O)(=O)NCCC(=O)NC3CCCCCCC3)ccc2n(C)c1=O,n,x,n,x,8.2,n,n,n,n
COc1cc(/C=N/Nc2nc(Nc3ccccc3)nc(-n3nc(C)cc3C)n2)cc(OC)c1OC,n,n,n,n,n,x,x,x,x
CC(=O)N(C)C1=C(O)c2ccccc2C(=O)C1=O,x,n,n,n,n,x,x,x,x
CCOC(=O)c1c(C)c(C(=O)NCc2cccs2)c(C)n1CC,n,n,n,n,n,x,x,x,x
O=C(Nc1cccc(NC(=S)NC(=O)c2cccs2)c1)c1ccccc1,x,n,n,n,8.0,n,n,n,n
Cc1onc(-c2c(Cl)cccc2Cl)c1C(O)c1ccccc1 (stereo unspecified),n,n,n,n,n,x,x,x,x
Cc1c(Cl)cccc1NC(=O)Nc1cnccn1,n,n,n,n,n,x,x,x,x
SMILES,FGF22 binding,ASAP1 GAP inh,Rtt109 HAT inh,ARFGAP1 inhibitor,Efflux pump inh,Yeast cmpd fluor,CaMdr1 efflux inh,CaCdr2 efflux inh,CaCdr1 efflux inh
CNS(=O)(=O)c1ccc(C(=O)NCC(=O)NCC2COc3ccccc3O2)cc1 (stereo unspecified),n,n,n,n,0.6,n,n,n,n
CN1CCCC1(C)C(=O)Nc1ccc(-n2cccc2)cc1 (stereo unspecified),n,n,x,n,x,x,x,x,x
COc1cccc(C#Cc2ccc([C@@H]3[C@@H](C#N)N(C(=O)C4CCCCC4)[C@H]3CO)cc2)c1,n,x,x,x,x,x,x,x,x
Cc1cc(C)c2c(N)c(C(=O)NN3CC(=O)N(c4ccccc4F)CC3=O)sc2n1,x,n,n,n,0.8,n,n,n,n
Cc1ccc(Cn2nnc3c(=O)[nH]c(C4CCN(S(=O)(=O)c5ccc(S(=O)(=O)NC6CC6)cc5)CC4)nc32)cc1,n,n,n,n,n,x,x,x,x
O=C(NC(=S)Nc1ccc2nc[nH]c2c1)c1ccccc1,n,n,n,n,n,n,n,n,n
CCSc1cc(N2CCOCC2)nc(-c2ccc(Cl)cc2)n1,n,n,n,n,n,n,n,n,n
CCCSc1cc(N2CCCC2)nc(-c2ccccc2)n1,x,n,n,n,n,+,n,n,n
c1ccc2[nH]c(SCC3CCCCO3)nc2c1 (stereo unspecified),n,n,n,n,n,x,x,x,x
COc1ccc(CNC(=O)C(=O)NCC2OCCN2S(=O)(=O)c2ccc(F)cc2)cc1 (stereo unspecified),n,n,n,n,n,x,x,x,x
CC(Oc1ccccc1)C(=O)N(CCC1=CCCCC1)c1c(N)n(Cc2ccccc2)c(=O)[nH]c1=O (stereo unspecified),n,n,x,n,6.2,n,n,n,n
N#Cc1ccccc1S(=O)(=O)N1CCN(C(=O)C2COc3ccccc3O2)CC1 (stereo unspecified),n,n,n,n,n,x,x,x,x
COc1ccc(C(=O)NC(=S)Nc2ccc3[nH]c(=O)[nH]c3c2)c(OC)c1,n,n,n,n,n,n,n,n,n
O=C1/C(=C\c2ccco2)SC(=S)N1c1ccc(O)cc1,n,n,n,n,0.4,n,n,n,n
Cc1c(NC(=O)CSc2ncnc3ccccc23)c(=O)n(-c2ccccc2)n1C,n,n,n,n,1.0,n,n,n,n
CCCn1cc(SCC(=O)NC2CCCC2)c2ccccc21,n,n,n,n,n,x,x,x,x
CC(C)(C)C(=O)CSc1ncccn1,n,n,n,n,0.6,n,n,n,n
COc1ccc(CNC(=O)c2sc(=O)n(Cc3ccc(C)cc3)c2C)cc1OC,n,n,x,n,x,x,x,x,x
O=S(=O)(Nc1ccc(-c2ccc(N3CCOCC3)nn2)cc1)c1ccc(Cl)c(Cl)c1,n,n,n,n,0.8,n,n,n,n
